Experimental data from ChEMBL document CHEMBL1153473 (Bioorg Med Chem Lett, 2009).

Experiments:
[1] = target: T1, Steroid 17-alpha-hydroxylase/17,20 lyase (Rattus norvegicus, UniProt P11715); test: Inhibition of 17,20-lyase activity of rat testicular microsomal P450-17alpha
T1 sequence (P11715 whole entry): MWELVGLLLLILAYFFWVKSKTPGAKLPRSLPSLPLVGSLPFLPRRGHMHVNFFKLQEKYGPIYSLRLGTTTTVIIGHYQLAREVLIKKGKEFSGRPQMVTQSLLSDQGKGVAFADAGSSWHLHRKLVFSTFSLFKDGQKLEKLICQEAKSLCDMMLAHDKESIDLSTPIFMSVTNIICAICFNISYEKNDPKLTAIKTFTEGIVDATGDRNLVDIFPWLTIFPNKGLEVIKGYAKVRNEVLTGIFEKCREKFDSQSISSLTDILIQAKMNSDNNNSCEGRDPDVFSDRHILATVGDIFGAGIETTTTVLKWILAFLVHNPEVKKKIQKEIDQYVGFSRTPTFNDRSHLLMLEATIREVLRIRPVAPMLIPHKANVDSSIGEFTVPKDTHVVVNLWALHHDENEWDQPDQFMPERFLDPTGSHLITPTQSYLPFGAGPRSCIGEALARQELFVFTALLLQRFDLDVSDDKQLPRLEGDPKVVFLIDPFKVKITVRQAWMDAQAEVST
In short: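 Lyase reaction: rat testicular microsomes (final 0.23 mg/mL), 50 mM sodium phosphate pH 7.4, NADPH-generating system, 1 µM radiolabelled 17α-hydroxyprogesterone substrate; inhibitor added in ethanol; 37 °C prewarm 5 min, then 30 min incubation. Ether-extracted, TLC in DCM/ethyl acetate 4:1, 3H counted per spot; no-inhibitor controls. IC50 from ≥5 concentrations, each in triplicate.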

[2] = target: T1, Steroid 17-alpha-hydroxylase/17,20 lyase; test: Inhibition of 17-alpha-hydroxylase activity of rat testicular microsomal P450-17alpha
In short: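 Rat testicular microsomes (final 0.16 mg/mL) in 50 mM sodium phosphate pH 7.4 with NADPH-generating system and 1.5 µM radiolabelled progesterone; inhibitor in ethanol; 5 min prewarm at 37 °C, 15 min reaction. Ether extraction, TLC (DCM/ethyl acetate 7:3), spots scintillation-counted for 3H; no-inhibitor controls. IC50 from ≥5 concentrations in triplicate, linear regression of inhibition versus log[I].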

[3] = target: T1, Steroid 17-alpha-hydroxylase/17,20 lyase; test: Selectivity index, ratio of IC50 for 17-alpha-hydroxylase activity of rat testicular microsomal P450-17alpha to IC50 for 17,20-lyase activity of rat testicular microsomal P450-17alpha
Aromatase = target: T2, Aromatase (Homo sapiens, UniProt P11511); test: Inhibition of aromatase
T2 sequence (P11511 whole entry): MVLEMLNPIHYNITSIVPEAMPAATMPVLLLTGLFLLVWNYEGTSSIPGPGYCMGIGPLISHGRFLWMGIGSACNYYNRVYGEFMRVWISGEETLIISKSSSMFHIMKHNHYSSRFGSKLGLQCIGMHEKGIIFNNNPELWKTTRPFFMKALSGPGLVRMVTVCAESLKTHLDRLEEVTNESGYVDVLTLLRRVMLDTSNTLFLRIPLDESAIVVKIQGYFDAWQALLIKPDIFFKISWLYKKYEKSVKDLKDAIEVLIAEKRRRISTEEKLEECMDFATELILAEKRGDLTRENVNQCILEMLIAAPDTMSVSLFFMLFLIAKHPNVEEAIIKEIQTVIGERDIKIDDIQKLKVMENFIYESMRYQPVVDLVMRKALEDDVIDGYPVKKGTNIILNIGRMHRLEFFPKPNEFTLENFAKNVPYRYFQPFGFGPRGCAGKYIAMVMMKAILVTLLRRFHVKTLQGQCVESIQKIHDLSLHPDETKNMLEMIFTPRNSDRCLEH

Row | Compound | IC50 [1] [nM] | IC50 [2] [nM] | Ratio IC50 [3] | IC50 (Aromatase) [nM]
1 | O=S(=O)(Oc1ccc(Cn2ccnc2)cc1)c1ccc(Br)cc1 | 70.4 | 4840 | 34.6 | –
2 | Cc1ccc(Cn2ccnc2)cc1 | – | – | – | 24500
3 | Fc1ccc(Cn2ccnc2)cc1 | – | – | – | 880
4 | Ic1ccc(Cn2ccnc2)cc1 | – | – | 6.4 | –
5 | Clc1ccc(Cn2ccnc2)cc1 | – | – | – | 70
6 | Cc1ccc(S(=O)(=O)Oc2ccc(Cn3ccnc3)cc2)cc1 | 230 | 25200 | 109.4 | –
7 | O=[N+]([O-])c1ccc(S(=O)(=O)Oc2ccc(Cn3ccnc3)cc2)cc1 | 85 | 6880 | 80.9 | –
8 | O=S(=O)(Oc1ccc(Cn2ccnc2)cc1)c1ccc(Cl)cc1 | 98.7 | 6850 | 69.9 | –
9 | COc1ccc(S(=O)(=O)Oc2ccc(Cn3ccnc3)cc2)cc1 | 101 | 6000 | 60 | –
10 | O=S(=O)(Oc1ccc(Cn2ccnc2)cc1)c1ccc(I)cc1 | 65.1 | 10000 | 100.1 | –
11 | O=S(=O)(Oc1ccc(Cn2ccnc2)cc1)c1ccc(C(F)(F)F)cc1 | 291 | 64900 | 223.8 | –
12 | O=S(=O)(Oc1ccc(Cn2ccnc2)cc1)c1ccc(F)cc1 | 210 | 15900 | 75.9 | –
13 | CC(=O)N1CCN(c2ccc(OCC3COC(Cn4ccnc4)(c4ccc(Cl)cc4Cl)O3)cc2)CC1 (stereo not given) [KETOCONAZOLE] | – | – | 2.3 | –
14 | N#CC(C#N)=Cc1ccc(O)c(O)c1 [TYRPHOSTIN 23] | – | – | – | 70600
